# AHR activator: AHR activators, primary screen, cell-based, luminescence, luciferase reporter, human; activation, % at 5 µM; AHR-responsive luciferase reporter cells; Aryl hydrocarbon receptor (Homo sapiens), P35869; 320,000 tested, 2.5% active; in the data active = activation above about 47%;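 also: 0% = vehicle wells and 100% = reference agonist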
# GAA850 FXN act: FXN promoter activators, primary screen, cell-based, luciferase luminescence, HEK293 lucGAA850 | HEK293 lucGAA850 FXN promoter luciferase reporter, 24 h; percent of 10 µM SAHA response | activation, % at 6 µM | 360,000 tested, 0.56% active | AID 540364, 2011;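 active = activation above the average of all compounds screened plus 3 SD, cutoff fixed separately per campaign, cut at about 7.5% in these data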;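 also: 0% = DMSO wells and 100% = 10 µM SAHA wells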
# ABCB6 inh 2: ABCB6 transporter inhibitors, primary screen, K562-ABCB6 cells, flow cytometry, MLPCN library; ATP-binding cassette sub-family B member 6 (Homo sapiens), Q9NP58; K562-ABCB6 porphyrin accumulation, 1 h; active compounds read low; fluorescence ratio to DMSO, % at 10 µM; 360,000 tested, 0.19% active; AID 602162, 2011;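 active = fluorescence ratio to DMSO below 75%, the collection mean minus 3 SD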;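 also: signal is porphyrin accumulated inside mitochondria; 100% equals median channel fluorescence of DMSO control wells; lower ratio means ABCB6 inhibition with less porphyrin fluorescence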
# Target sequence (Q9NP58 whole entry, looked up): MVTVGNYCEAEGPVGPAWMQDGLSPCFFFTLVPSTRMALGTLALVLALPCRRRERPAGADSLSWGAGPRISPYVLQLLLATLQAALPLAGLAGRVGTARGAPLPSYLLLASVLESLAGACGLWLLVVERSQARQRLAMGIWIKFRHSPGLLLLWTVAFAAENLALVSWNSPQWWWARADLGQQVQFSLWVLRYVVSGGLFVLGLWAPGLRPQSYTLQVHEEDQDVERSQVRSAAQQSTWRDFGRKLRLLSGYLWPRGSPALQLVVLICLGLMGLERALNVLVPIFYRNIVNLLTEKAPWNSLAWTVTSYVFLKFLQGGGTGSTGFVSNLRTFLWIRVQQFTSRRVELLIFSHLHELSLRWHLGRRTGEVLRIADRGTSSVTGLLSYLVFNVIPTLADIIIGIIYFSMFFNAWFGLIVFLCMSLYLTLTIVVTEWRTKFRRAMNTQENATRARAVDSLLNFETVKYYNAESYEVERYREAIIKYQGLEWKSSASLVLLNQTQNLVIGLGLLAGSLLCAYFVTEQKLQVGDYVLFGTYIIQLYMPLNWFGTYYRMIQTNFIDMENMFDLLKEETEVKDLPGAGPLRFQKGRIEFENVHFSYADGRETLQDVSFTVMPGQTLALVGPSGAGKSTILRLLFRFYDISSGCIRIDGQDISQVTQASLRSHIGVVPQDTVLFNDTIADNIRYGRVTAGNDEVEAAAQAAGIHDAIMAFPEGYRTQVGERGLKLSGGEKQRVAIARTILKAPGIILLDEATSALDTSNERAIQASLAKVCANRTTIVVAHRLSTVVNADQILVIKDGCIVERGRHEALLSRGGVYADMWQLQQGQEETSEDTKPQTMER
# STAT3 act: IL-6 driven STAT3 reporter potentiators, primary screen, U3A cells, luciferase, luminescence, MLSCN library. IL-6 STAT3-luciferase reporter; 100% = signal with IL-6 EC80 alone. activation (% of control), % at 5.6 µM. 190,000 tested, 0.91% active;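 active = activation above the screen-wide mean of compound activation plus 3 SD, cut at about 130% in these data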;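 also: 0% = background luminescence of wells with medium and substrate only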
#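 Test system: human U3A cells carrying STAT3-luciferase construct; control set: IL-6-only wells as 100% reference; timing: compound pre-incubation 1 h before IL-6, then 6 h stimulation at 37 °C; also added: IL-6 stimulus at 33 ng/mL final; evaluation: % activation versus median of IL-6-stimulated wells; detection: reporter luminescence signal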
# Active calls of the source: *; / = no result shown. Hits are enriched below; roughly 3.3% of the tested compounds scored in any of these assays.
SMILES,AHR activator,GAA850 FXN act,ABCB6 inh 2,STAT3 act
Nc1ccccc1N1C(=O)c2cccc3cccc(c23)C1=O,67*,3,99,/
O=C(O)c1ccc(N=Nc2c(O)[nH]c3cc(Cl)ccc23)cc1,30,9.8*,98,/
Cc1cccc(Cl)c1OCCCCn1ccnc1,57*,1,101,95
S=c1nc(-c2ccccn2)c(-c2ccccn2)n[nH]1,/,/,98,/
COc1ccccc1OCCNC(=O)CCNC(=O)c1ccccc1OC,3,1,95,/
O=C(CCl)Nc1ccccc1C(=O)c1ccccc1,2,-2,101,96
S=C(NCc1ccco1)Nc1cc(-c2ccccc2)[nH]n1,74*,2,95,90
S=C1NCCOCCNC(=S)NCCOCCOCCN1,-1,2,101,107
CC(=O)Nc1ccc(N=Nc2c(C)[nH]n(C(N)=S)c2=O)cc1,5,3,95,103
CCCCn1c(NC(=O)c2ccccc2)nc2ccccc21,73*,1,93,96
O=C(O)c1ccc(OCC(F)(F)F)nc1,0,0,100,/
CC(C)(C)N1C(=O)[C@H]2[C@@H](c3ccc(Br)cc3)N3C(=O)N(c4ccccc4)C(=O)[C@@]3(C)[C@H]2C1=O,3,12*,97,/
O=C(NNC(=O)c1cc(Cl)ccc1[N+](=O)[O-])c1csc(N2CCOCC2)n1,-1,0,93,/
Nc1nc(/C=C/c2cccnc2)nc(-c2ccccc2O)n1,28,2,97,84
COc1ccccc1NC(=O)c1sc2ncn(Cc3cccc4ccccc34)c(=O)c2c1C,35,2,98,107
Clc1cc(Cl)cc(Nc2ncn[nH]2)c1,7,3,92,89
S=C(Nc1ccccc1)Nc1nc2ccccc2n1CCOc1ccccc1,19,-1,99,106
Oc1ccc(N=Nc2c(O)ccc3ccccc23)cc1,79*,-2,197,73
O=C(Nc1ccc(Cl)c(Cl)c1)Nc1ccon1,71*,-4,98,/
CCn1c2ccccc2c2c3ncc4cccn4c3ccc21,66*,0,549,/
O=C(c1cnn2c(C(F)F)cc(C3CC3)nc12)N1CCc2ccccc2C1,49*,5,81,89
COc1cc(OC)cc(C(=O)Nn2cc(C(=O)Nc3ccccc3F)c3ccccc3c2=O)c1,39,-1,89,134*
COc1ccccc1NC(C)C(=O)N/N=C/c1ccccc1OCc1cccc(Br)c1 (stereo not given),52*,1,100,102
N#CC(C#N)=C/C=C(\Nc1ccc(Cl)cc1)c1ccc(Cl)cc1,120*,-3,98,/
COc1cc2c(cc1OC)CN(c1ccc(F)cc1[N+](=O)[O-])CC2,59*,6,90,/
SMILES,AHR activator,GAA850 FXN act,ABCB6 inh 2,STAT3 act
CNC(=O)C1(C(F)(F)F)C/C(=C\CCO)CCCO1 (stereo not given),1,0,103,/
COc1ccc(C2=NN(C(=O)COc3ncnc4ccccc34)C(c3ccco3)C2)cc1 (stereo not given),-2,3,92,106
CCOC(=O)[C@@H]1[C@H]2COc3ccccc3[C@H]2N2C(=O)N(c3ccc(Cl)cc3)C(=O)[C@]12C,1,-1,94,/
O=C(CSc1nnc2ccc(-c3cccnc3)nn12)Nc1ccc(F)cc1,61*,-3,99,/
Cc1ccc(NC(=O)c2ccco2)c(NC(=O)c2ccccc2)c1,28,0,87,/
O=[N+]([O-])c1ccc(Sc2cc[n+]([O-])c3ccccc23)c([N+](=O)[O-])c1,-1,-11,98,/
CNc1ccccc(-c2ccc3cc4c(cc3n2)OCO4)c1=O,70*,1,97,98
Cc1nnc(NC(=O)c2ccc3c(c2)OCO3)s1,39,5,96,96
CCCn1c(NC(=O)c2ccc(Br)cc2)nc2ccccc21,13,4,102,134*
COC(=O)/C(=C\c1ccc2c(c1)c1ccccc1n2C)NC(=O)c1ccccc1,76*,-2,100,100
CCOC(=O)c1oc2ccccc2c1NC(=O)c1cccc(OC)c1,-3,2,96,89
O=C(Cn1ncc2c3ccccc3n(Cc3ccccc3)c2c1=O)N1CCN(c2ccccn2)CC1,1,19*,100,/
Cc1ccccc1NC(=S)NCc1ccc2[nH]c3c(c2c1)CCCC3,36,0,97,103
CCCCCCC(=O)Nc1nc(C)c(-c2csc(Nc3ccccc3OC)n2)s1,69*,0,100,94
CC(/C=C/c1ccccc1)=N\Nc1nc(-c2ccccc2)cs1,1,-2,96,89
CCc1ccc(-c2nc(CS(=O)CC(=O)NCc3ccc4c(c3)OCO4)c(C)o2)cc1 (stereo not given),8,-1,85,/
CC(Sc1ccccc1)C(=O)NCCc1ccccc1 (stereo not given),1,3,96,/
CN(c1ccccc1)S(=O)(=O)c1cccc(C(=O)N2CCN(c3ccccn3)CC2)c1,64*,-1,102,88
S=C(NCc1ccc2[nH]c3c(c2c1)CCCC3)Nc1ccccc1Cl,58*,0,97,101
COc1cc(-c2nc3n(n2)C(c2ccc(F)cc2)C2=C(CCCC2=O)N3)cc(OC)c1OC (stereo not given),82*,1,92,97
O=c1[nH]c(N/N=C\c2ccc3c(c2)OCO3)nc2ccccc12,57*,1,93,74
Cc1[nH]c2ccccc2c1/C=N/NC(=O)c1cc(-c2ccncc2)nc2ccccc12,57*,-6,99,/
NCC(c1ccc(Cl)cc1Cl)c1c[nH]c2ccccc12 (stereo not given),65*,-1,95,/
O=C(/C=C/c1c(Cl)cccc1Cl)NCCCn1ccnc1,48*,1,98,/
COc1ccc(CN2C[C@@H](CO)O[C@@H](n3cnc4c(N(C)C)ncnc43)C2)cc1,/,1,100,/
SMILES,AHR activator,GAA850 FXN act,ABCB6 inh 2,STAT3 act
O=C(Nc1ccc2ccccc2c1)c1cccnc1,52*,4,96,94
O=[N+]([O-])c1ccccc1/C=C/C=N/n1c(-c2ccccc2)n[nH]c1=S,17,2,103,105
C=CCNc1ncnc2c1ncn2[C@H]1CN(Cc2cccs2)C[C@@H](CO)O1,/,0,102,/
Cc1ccc(S(=O)(=O)N(C)C)cc1NC(=O)CN1C(=O)NC(Cc2ccccc2)C1=O (stereo not given),0,2,101,/
OC1CN=C2CCCc3c2n(c2ccc(Cl)cc32)C1 (stereo not given),5,1,137,98
O=C(CN(Cc1ccc(F)cc1)C(=O)CNS(=O)(=O)c1ccc(Cl)cc1)NCC1CCCO1 (stereo not given),2,0,94,/
CSc1cccc(-n2cc(-c3ccc4c(c3)OCO4)[nH]c2=O)c1,51*,-3,105,132
CC(C)Cc1nnc(NC(=O)CCC(=O)N2CCN(c3ccc(F)cc3)CC2)s1,0,-1,97,/
